ChEMBL document CHEMBL1143669, “Triterpene acids from Poria cocos and their anti-tumor-promoting effects” (2007)
Calls of active or inactive are those of the source. The calls are words filed in the database; no cut-off is given here.

Tests used:
Raji = assay: Cell viability of Raji cells; format: functional, Homo sapiens
Summary of the method: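 Raji cells were exposed to test compound at 32 nmol, a 1000:1 mol ratio to TPA, and cell viability (%) was scored in the EBV-EA activation system.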

Human gammaherpesvirus 4 [1] = assay: Effect on TPA-induced Epstein-Barr virus early antigen activation in Raji cells at 1000 mol ratio/32 pmol TPA relative to control
Human gammaherpesvirus 4 [2] = assay: Inhibition of TPA-induced Epstein-Barr virus early antigen activation in Raji cells at 100 mol ratio/32 pmol TPA relative to control; values are per cent of control
Human gammaherpesvirus 4 [3] = assay: Inhibition of TPA-induced Epstein-Barr virus early antigen activation in Raji cells at 10 mol ratio/32 pmol TPA relative to control; values are per cent of control
Human gammaherpesvirus 4 [4] = assay: Effect on TPA-induced Epstein-Barr virus early antigen activation in Raji cells at 500 mol ratio/32 pmol TPA relative to control
Mus musculus = assay: Inhibition of DMBA initiated TPA-induced skin tumor promotion in mouse at 85 nmol after 20 weeks by in vivo two-stage carcinogenesis test; format: functional, organism-based

`CC(C)=CCCC(C(=O)O)[C@H]1CC[C@@]2(C)C3=CC[C@H]4C(C)(C)[C@@H](O)CC[C@]4(C)C3=CC[C@]12C` (some centres not stated) was tested, and the Activity (Raji) was 70%, the Activity (Human gammaherpesvirus 4 [1]) was 9.2% and the “EBV-EA activation (% of control)” value (Human gammaherpesvirus 4 [2]) was 79.1%. The “EBV-EA activation (% of control)” value (Human gammaherpesvirus 4 [3]) was 100% and the Activity (Human gammaherpesvirus 4 [4]) was 45.3%.
With `C=C(C)[C@@H]1CC=C2C(=CC[C@]3(C)[C@@H](C(CCC=C(C)C)C(=O)O)CC[C@@]23C)[C@@]1(C)CCC(=O)O` (some centres not stated) [16-DEOXYPORICOIC ACID B] the Activity (Raji) was 70%, the Activity (Human gammaherpesvirus 4 [1]) was 0% and the “EBV-EA activation (% of control)” value (Human gammaherpesvirus 4 [2]) was 65%. The Activity (Mus musculus) was “Active”, the “EBV-EA activation (% of control)” value (Human gammaherpesvirus 4 [3]) was 90% and the Activity (Human gammaherpesvirus 4 [4]) was 19.3%.
For `C=C(CC[C@@H](C(=O)O)[C@H]1CC[C@@]2(C)C3=C(CC[C@]12C)[C@@]1(C)CC[C@H](O)C(C)(C)[C@@H]1CC3)C(C)C` [EBURICOIC ACID], the Activity (Raji) was 70%, the Activity (Human gammaherpesvirus 4 [1]) was 9.1% and the “EBV-EA activation (% of control)” value (Human gammaherpesvirus 4 [2]) was 75.3%. The “EBV-EA activation (% of control)” value (Human gammaherpesvirus 4 [3]) was 100% and the Activity (Human gammaherpesvirus 4 [4]) was 45.8%.
For `C=C(CC[C@@H](C(=O)O)[C@H]1CC[C@@]2(C)C3=CC[C@H]4C(C)(C)[C@@H](O)CC[C@]4(C)C3=CC[C@]12C)C(C)C` [DEHYDROEBURICOIC ACID], the Activity (Raji) was 70%, the Activity (Human gammaherpesvirus 4 [1]) was 8.7% and the “EBV-EA activation (% of control)” value (Human gammaherpesvirus 4 [2]) was 74.9%. For the same compound, the “EBV-EA activation (% of control)” value (Human gammaherpesvirus 4 [3]) was 100% and the Activity (Human gammaherpesvirus 4 [4]) was 45.1%.
In the case of `C=C(CC[C@@H](C(=O)O)[C@H]1[C@H](O)C[C@@]2(C)C3=C(CC[C@]12C)[C@@]1(C)CC[C@H](OC(C)=O)C(C)(C)[C@@H]1CC3)C(C)C` [PACHYMIC ACID], the Activity (Raji) is reported as 70%, the Activity (Human gammaherpesvirus 4 [1]) is reported as 0% and the “EBV-EA activation (% of control)” value (Human gammaherpesvirus 4 [2]) is reported as 71.6%. The “EBV-EA activation (% of control)” value (Human gammaherpesvirus 4 [3]) was 96.5% and the Activity (Human gammaherpesvirus 4 [4]) was 24.7%.
With `C=C(C)[C@@H]1CCC2=C(CC[C@]3(C)[C@@H](C(CCC(=C)C(C)(C)O)C(=O)O)[C@H](O)C[C@@]23C)[C@@]1(C)CCC(=O)O` (some centres not stated) [25-HYDROXYPORICOIC ACID H] the Activity (Raji) was 70%, the Activity (Human gammaherpesvirus 4 [1]) was 0% and the “EBV-EA activation (% of control)” value (Human gammaherpesvirus 4 [2]) was 57.5%. The “EBV-EA activation (% of control)” value (Human gammaherpesvirus 4 [3]) was 82.8% and the Activity (Human gammaherpesvirus 4 [4]) was 16.7%.
For `C=C(CC[C@@H](C(=O)O)[C@H]1[C@H](O)C[C@@]2(C)C3=CC[C@@H](C(=C)C)[C@](C)(CCC(=O)OC)C3=CC[C@]12C)C(C)C` [PORICOIC ACID AM], the Activity (Raji) was 70%, the Activity (Human gammaherpesvirus 4 [1]) was 0% and the “EBV-EA activation (% of control)” value (Human gammaherpesvirus 4 [2]) was 57.8%. The “EBV-EA activation (% of control)” value (Human gammaherpesvirus 4 [3]) was 81.8% and the Activity (Human gammaherpesvirus 4 [4]) was 9.6%.
With `C=C(CCC(C(=O)O)[C@H]1[C@H](O)C[C@@]2(C)C3=CC[C@H]4C(C)(C)[C@@H](OC(C)=O)CC[C@]4(C)C3=CC[C@]12C)C(C)C` (some centres not stated) [DEHYDROPACHYMIC ACID] the Activity (Raji) was 70%, the Activity (Human gammaherpesvirus 4 [1]) was 0% and the “EBV-EA activation (% of control)” value (Human gammaherpesvirus 4 [2]) was 72.4%. For the same compound, the “EBV-EA activation (% of control)” value (Human gammaherpesvirus 4 [3]) was 95.1% and the Activity (Human gammaherpesvirus 4 [4]) was 28.1%.
With `C=C(CCC(C(=O)O)[C@H]1CC[C@@]2(C)C3=CC[C@H]4C(C)(C)C(=O)CC[C@]4(C)C3=CC[C@]12C)C(C)C` (some centres not stated) [DEHYDROEBURICONIC ACID] the Activity (Raji) was 70%, the Activity (Human gammaherpesvirus 4 [1]) was 9.5% and the “EBV-EA activation (% of control)” value (Human gammaherpesvirus 4 [2]) was 79.5%. For the same compound, the “EBV-EA activation (% of control)” value (Human gammaherpesvirus 4 [3]) was 100% and the Activity (Human gammaherpesvirus 4 [4]) was 43.9%.
`C=C(CCC(C(=O)O)[C@H]1CC[C@@]2(C)C3=CC[C@@H](C(=C)C)[C@](C)(CCC(=O)OC)C3=CC[C@]12C)C(C)C` (some centres not stated) [PORICOIC ACID CM] was tested, and the Activity (Raji) was 70%, the Activity (Human gammaherpesvirus 4 [1]) was 0% and the “EBV-EA activation (% of control)” value (Human gammaherpesvirus 4 [2]) was 63.4%. The “EBV-EA activation (% of control)” value (Human gammaherpesvirus 4 [3]) was 87.6% and the Activity (Human gammaherpesvirus 4 [4]) was 37.2%.
`C=C(CCC(C(=O)O)[C@H]1[C@H](O)[C@H](O)[C@@]2(C)C3=CC[C@H]4C(C)(C)[C@@H](O)CC[C@]4(C)C3=CC[C@]12C)C(C)C` (some centres not stated) was tested, and the Activity (Raji) was 70%, the Activity (Human gammaherpesvirus 4 [1]) was 0% and the “EBV-EA activation (% of control)” value (Human gammaherpesvirus 4 [2]) was 70%. The “EBV-EA activation (% of control)” value (Human gammaherpesvirus 4 [3]) was 91% and the Activity (Human gammaherpesvirus 4 [4]) was 22.5%.
`C=C(CCC(C(=O)O)[C@H]1[C@H](O)C[C@@]2(C)C3=CC[C@H]4C(C)(C)C(=O)CC[C@]4(C)C3=CC[C@]12C)C(C)(C)O` (some centres not stated) was tested, and the Activity (Raji) was 70%, the Activity (Human gammaherpesvirus 4 [1]) was 0% and the “EBV-EA activation (% of control)” value (Human gammaherpesvirus 4 [2]) was 65.3%. The “EBV-EA activation (% of control)” value (Human gammaherpesvirus 4 [3]) was 91.7% and the Activity (Human gammaherpesvirus 4 [4]) was 39.5%.
For `CC1=C(/C=C/C(C)=C/C=C/C(C)=C/C=C/C=C(C)/C=C/C=C(C)/C=C/C2=C(C)CCCC2(C)C)C(C)(C)CCC1` [BETA CAROTENE], the Activity (Raji) was 70%, the Activity (Human gammaherpesvirus 4 [1]) was 8.6% and the “EBV-EA activation (% of control)” value (Human gammaherpesvirus 4 [2]) was 82.1%. For the same compound, the “EBV-EA activation (% of control)” value (Human gammaherpesvirus 4 [3]) was 100% and the Activity (Human gammaherpesvirus 4 [4]) was 34.2%.
`C=C(C)[C@@H]1CC=C2C(=CC[C@]3(C)[C@@H]([C@@H](CCC(=C)C(C)(C)O)C(=O)O)[C@H](O)C[C@@]23C)[C@@]1(C)CCC(=O)OC` [PORICOIC ACID DM] was tested, and the Activity (Raji) was 70%, the Activity (Human gammaherpesvirus 4 [1]) was 0% and the “EBV-EA activation (% of control)” value (Human gammaherpesvirus 4 [2]) was 59%. For the same compound, the “EBV-EA activation (% of control)” value (Human gammaherpesvirus 4 [3]) was 86.3% and the Activity (Human gammaherpesvirus 4 [4]) was 18.1%.
With `CC(C)=CCCC(C(=O)O)[C@H]1CC[C@@]2(C)C3=CC[C@H]4C(C)(C)C(=O)CC[C@]4(C)C3=CC[C@]12C` (some centres not stated) [DEHYDROTRAMETENONIC ACID] the Activity (Raji) was 70%, the Activity (Human gammaherpesvirus 4 [1]) was 0% and the “EBV-EA activation (% of control)” value (Human gammaherpesvirus 4 [2]) was 71%. The “EBV-EA activation (% of control)” value (Human gammaherpesvirus 4 [3]) was 94.2% and the Activity (Human gammaherpesvirus 4 [4]) was 30.1%.
In the case of `C=C(CC[C@@H](C(=O)O)[C@H]1CC[C@@]2(C)C3=CC[C@@H](C(=C)C)[C@](C)(CCC(=O)O)C3=CC[C@]12C)C(C)C` [PORICOIC ACID C], the Activity (Raji) is reported as 70%, the Activity (Human gammaherpesvirus 4 [1]) is reported as 0% and the “EBV-EA activation (% of control)” value (Human gammaherpesvirus 4 [2]) is reported as 67.2%. The Activity (Mus musculus) was “Active”, the “EBV-EA activation (% of control)” value (Human gammaherpesvirus 4 [3]) was 91.7% and the Activity (Human gammaherpesvirus 4 [4]) was 21.1%.
In the case of `C=C(CCC(C(=O)O)[C@H]1[C@H](O)C[C@@]2(C)[C@]34C=C[C@@]5(OO3)C(C)(C)[C@@H](O)CC[C@]5(C)C4=CC[C@]12C)C(C)C` (some centres not stated), the Activity (Raji) is reported as 60%, the Activity (Human gammaherpesvirus 4 [1]) is reported as 0% and the “EBV-EA activation (% of control)” value (Human gammaherpesvirus 4 [2]) is reported as 57.8%. The “EBV-EA activation (% of control)” value (Human gammaherpesvirus 4 [3]) was 83.6% and the Activity (Human gammaherpesvirus 4 [4]) was 17.4%.
`C=C(C)[C@@H]1CC=C2C(=CC[C@]3(C)[C@@H](C(CCC(=C)C(C)(C)O)C(=O)O)[C@H](O)C[C@@]23C)[C@@]1(C)CCC(=O)O` (some centres not stated) [PORICOIC ACID D] was tested, and the Activity (Raji) was 70%, the Activity (Human gammaherpesvirus 4 [1]) was 0% and the “EBV-EA activation (% of control)” value (Human gammaherpesvirus 4 [2]) was 56.1%. The “EBV-EA activation (% of control)” value (Human gammaherpesvirus 4 [3]) was 81.5% and the Activity (Human gammaherpesvirus 4 [4]) was 15.3%.
